# CAL PDZ FP-1 – inhibitors of human CAL PDZ peptide binding; actives 0.92% (n = 300,000); Q9HD26; inhibition, % at 24.9 µM; purified CAL PDZ, TMR-peptide fluorescence polarization, 1 h; AID 602252;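 active = mean inhibition of at least 30% with at least half of replicates also reaching 30%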;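 note: 0% = DMSO neutral control and 100% = excess unlabeled competitor peptide PRC23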
# dFosB act-1 – mouse delta FosB homodimer activation. P13346. purified delta FosB, TAMRA-CDK5 oligo fluorescence polarization; percent of positive-control signal above neutral wells. activation, % at 25 µM. actives 0.99% (n = 340,000);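 active = mean activation above about 17%, with every replicate also reaching it, limit read from the data, passing the limit was not always enough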
# Target sequence (P13346 whole entry, looked up): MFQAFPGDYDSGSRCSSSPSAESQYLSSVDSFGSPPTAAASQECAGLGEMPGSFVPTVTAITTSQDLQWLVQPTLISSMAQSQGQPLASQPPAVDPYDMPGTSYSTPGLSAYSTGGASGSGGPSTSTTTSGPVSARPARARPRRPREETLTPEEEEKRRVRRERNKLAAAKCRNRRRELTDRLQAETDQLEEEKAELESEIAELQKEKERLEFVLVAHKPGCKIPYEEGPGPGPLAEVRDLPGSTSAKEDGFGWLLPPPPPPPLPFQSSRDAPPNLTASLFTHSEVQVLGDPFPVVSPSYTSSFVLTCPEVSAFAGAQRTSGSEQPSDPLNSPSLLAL
# PKA-R2B act – activators of human PKA-R2B complex; P22694+P31323; PKA-R2B holoenzyme dissociation, Cy5-IP20 fluorescence polarization; R2B truncated from residue 108, S112A mutant; 0% DMSO only, 100% 113 µM cGMP; activation, % at 11.4 µM; actives 0.079% (n = 340,000);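 active = activation above a cutoff set at the mean over all compounds plus 3 SD, cut at about 18% in these data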;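 note: higher means more holoenzyme dissociation and a rise in polarization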
# CAL PDZ FP-2 – blocks peptide binding to human CAL PDZ domain. Q9HD26. purified CAL PDZ, TMR-peptide fluorescence polarization, 1 h. inhibition, % at 20 µM. actives 0.02% (n = 330,000). AID 504414;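 active = highest replicate inhibition of at least 40%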;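 note: plate controls were DMSO neutral control wells for no effect and unlabeled competitor peptide control wells for full effect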
#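 Read-out basis: mP drop reported as inhibition | Assay system: Tagged CAL PDZ protein CerCALP, purified | Benchmarks: Unlabelled peptide for full inhibition, DMSO wells as neutral | Schedule: 1 h incubation at room temperature before polarization reading | Buffer or medium: Sodium phosphate/NaCl buffer pH 7.4 with TCEP, IgG, Thesit | Doses: Single point, 20 µM | Measured by: Fluorescence polarization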
# PKA-R1A act – PKA-R1A complex activation; P00514+P68181; PKA-R1A dissociation, Cy5-IP20 fluorescence polarization; scaled: DMSO 0%, 113 µM cGMP 100%; activation, % at 11.4 µM; actives 0.083% (n = 340,000); AID 504707;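 active = percent activation above the mean of all tested compounds plus 3 SD, cut at about 19% in these data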;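 note: higher means more PKAc released from R1A so a rise in polarization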
# NTR1 agonist – NTR1 (human) agonism | P30989 | NTR1-U2OS beta-arrestin-GFP spot imaging, agonist mode | activation, % at 20 µM | actives 0.17% (n = 330,000) | AID 493036;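 active = activation at or above 40% of the spot to cytoplasm intensity ratio, with at least 20 cells analyzed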;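 note: 0% = DMSO without peptide and 100% = 100 nM NTR1 peptide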
# dFosB act-2 – activators of mouse delta FosB homodimer DNA binding. shares compounds with dFosB act-1. purified delta FosB, TAMRA-CDK5 oligo fluorescence polarization; normalised: neutral wells 0, positive control 100. activation, % at 24.9 µM. 2,400 tested, under 10 active. AID 588690;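 active = highest replicate activation at or above 34% and every replicate reaching that threshold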;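 note: higher polarization means more probe DNA bound by delta FosB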
# The depositor's hits bear a star; / = no result given. Hits are enriched below; roughly 2% of the tested compounds scored in any of these assays.
SMILES,CAL PDZ FP-1,dFosB act-1,PKA-R2B act,CAL PDZ FP-2,PKA-R1A act,NTR1 agonist,dFosB act-2
COc1cc(OC)cc(C(=O)Nc2cccc(-c3ccc(N4CCOCC4)nn3)c2)c1,-5,20*,-3,-5,-11,0,2
O=C(Oc1ccc(/C=N/NC(=O)c2ccccn2)cc1)c1cccc(Br)c1,-4,19*,-6,-2,3,2,4
Cc1ccc2nc(-c3ccc(NC(=O)COC(=O)c4ccc(Br)o4)cc3)sc2c1,-2,35*,-4,-2,3,-1,2
Cc1nc2c(sc(=S)n2Cc2ccco2)c(=O)n1CC(=O)Nc1ccccc1F,-4,83*,-3,-1,-12,8,-1
Cc1ccc(C2=Nn3c(COc4ccc(Cl)cc4)nnc3SC2CC(=O)O)cc1 (centres undefined),-12,-12,-8,-1,1,1,/
COc1cc(/C=N/Nc2ccc(Cl)c(C(=O)O)c2)ccc1OC(=O)c1ccc(F)cc1,-3,-7,-6,-1,-10,1,/
CNc1c(NS(=O)(=O)c2ccc(OC)c(Cl)c2)c(=O)oc2ccccc12,-2,65*,9,-2,2,2,2
CCC(=O)NC(=S)Nc1ccc(NC(=O)c2cc3ccccc3o2)c(OC)c1,0,67*,/,-1,/,0,6
COc1ccc(C(CCN2CCN(c3ccccc3)CC2)c2c(OC)cc(OC)c3c(-c4ccccc4)cc(=O)oc23)cc1 (centres undefined),4,20*,-10,0,-5,-2,2
COc1cc(OC)c2c(-c3ccccc3)cc(=O)oc2c1C(CCN1CCCC1)c1ccc2c(c1)OCO2 (centres undefined),0,19*,-15,-3,-10,15,2
CN(C)CCCNC(=S)N(Cc1cccs1)Cc1cc2cc3c(cc2[nH]c1=O)OCCO3,/,32*,-14,-3,-4,13,5
CCOc1ccc2c(ccc(/C=C/c3cc(C)c4cccnc4c3O)[n+]2C)c1,-2,-215,4,0,11,/,/
CC(C)Cc1nnc(NC(=O)CSc2nc(-c3ccccc3)cc(=O)[nH]2)s1,-2,49*,-8,0,-3,0,1
COc1cccc(/C=N/NC(=O)CN(C2=NS(=O)(=O)c3ccccc32)c2ccccc2)c1,-3,22*,0,-3,-3,1,0
CN(Cc1cccc(Cl)c1Cl)C(=O)c1ccccc1SCC(=O)N1CCCC1,-2,-4,5,-2,-5,/,/
COc1ccccc1-c1noc(-c2cc(OC)c(OC)c(OC)c2)n1,2,-38,3,-4,4,5,/
CCCNc1c(NS(=O)(=O)c2ccc3c(c2)CCCC3)c(=O)oc2ccccc12,-2,60*,3,0,-4,4,6
COc1cccc(CSCC(=O)NCCc2ccccc2)c1OC,7,-5,-3,-1,5,0,/
Cc1c(C(=O)NNC(=O)Nc2ccc([N+](=O)[O-])cc2)oc2ccccc12,3,67*,0,-1,-14,12,1
CS(=O)(=O)c1cccc(C(=O)Nc2ccc(-c3nc4ccccc4[nH]3)cc2)c1,-3,37*,-10,-3,-5,1,8
CCc1ccc(NC(=O)c2ccc(NC(=O)C3CCCO3)cc2)cc1 (centres undefined),-7,-6,-1,-3,-7,2,/
COc1ccc(OC)c(NC(=O)c2ccc3c(c2)OCO3)c1,-1,11,-3,-1,-11,0,/
CCC(C)NC(=O)Cn1c(=O)n(-c2ccc(OC)cc2)c(=O)c2ccc(C(=O)NCc3ccc(C)cc3)cc21 (centres undefined),-2,33*,-1,-4,0,-1,5
O=C(CSCC(=O)Nc1cccc2ccccc12)Nc1cccc2ccccc12,0,49*,-5,0,-2,-1,3
COC(=O)C[C@@H]1C[C@@H]2c3cc(NS(=O)(=O)c4ccc(F)cc4)ccc3O[C@@H]2[C@H](CO)O1,/,/,-9,/,-10,/,/
SMILES,CAL PDZ FP-1,dFosB act-1,PKA-R2B act,CAL PDZ FP-2,PKA-R1A act,NTR1 agonist,dFosB act-2
Cc1ccc(NC(=O)CN2C(=O)N/C(=C/c3ccc4c(c3)OCCO4)C2=O)cc1,5,48*,-5,-1,1,0,-6
COc1cc(OC)cc(C(=O)Nc2nc3ccc(S(C)(=O)=O)cc3s2)c1,4,-7,-8,-1,-6,2,/
Cc1sc2ncnc(N3CCC(C(=O)Nc4cc(S(C)(=O)=O)ccc4Cl)CC3)c2c1C,-4,2,3,-5,9,-1,/
COc1cccc(C2CC(c3ccccc3)=NN2S(=O)(=O)c2ccc(C)cc2)c1OC (centres undefined),-1,39*,4,-2,-7,-2,1
Cc1cccc(NC(=O)NNC(=O)COc2ccc([N+](=O)[O-])cc2)c1C,-3,31*,-5,-2,-1,0,3
Cc1ccc(Cl)cc1NC(=O)c1ccccc1OCC(=O)Nc1ccc(Cl)cc1,-4,33*,4,-2,-5,22,3
CC(NC(=O)COC(=O)c1cc2ccccc2cc1O)c1ccccc1 (centres undefined),-1,24*,-3,-2,0,0,1
Cc1cnc(NC(=O)Cc2ccccc2Cl)s1,-2,-8,9,-1,0,-1,/
COc1cc(C(=O)Nc2nc3ccc(S(C)(=O)=O)cc3s2)cc(OC)c1C,-3,30*,-7,-4,-8,5,1
Cc1sc2c(c1C)c(=O)n(-c1cccc(C(F)(F)F)c1)c(=O)n2CC(=O)NCc1ccco1,-2,57*,-3,-1,0,-2,1
O=C(Cc1cccc(NC(=O)C2CCN(S(=O)(=O)c3cccc([N+](=O)[O-])c3)CC2)c1)Nc1cccc(C(=O)N2CCCCC2)c1,-4,-4,-1,0,2,/,/
CCCN(C(=O)c1cccs1)c1c(N)n(Cc2ccccc2)c(=O)[nH]c1=O,-2,-4,-6,0,-5,4,/
NS(=O)(=O)c1ccc(NC(=O)/C=C/c2cn(-c3ccccc3)nc2-c2cccc(Cl)c2)cc1,1,142*,0,-2,1,5,2
Cc1ccsc1C(=O)N1CCC(N2CCC(C(=O)NCC3CCCO3)CC2)CC1 (centres undefined),/,35*,0,-2,-11,1,0
COc1ccccc1C(=O)COC(=O)c1nc(Cl)ccc1Cl,/,-5,-6,0,-15,0,/

# Source: PubChem
